# From ChEMBL document CHEMBL5303300, “EUbOPEN Chemogenomics Library - Multiplex” (2023)
# Several values for one entry are separate records, joined by “and”; a condition that tells them apart may be missing. Identical values can stand only once.
# Test system: HEK-293T
# Assay: Multiplex assay against HEK293T
# Format: toxicity, cell-based
# Details: human, number of replicates 2
# Summary of the method: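 Phenotypes for tubulin, mitochondrial mass and membrane permeability are expressed as per cents of healthy-nucleus cells. Cells were stained live at seeding with Hoechst33342, BioTracker Green Microtubule Cytoskeleton Dye, MitoTracker Red and Annexin V Alexa Fluor 680, then imaged after compound addition on a CQ1 microscope at 37°C and 5% CO2. Machine-learning gating in CellPathfinder separated Hoechst high-intensity objects from normal cells, divided normal cells by nuclear state (healthy, pyknosed, fragmented) and divided pyknosed cells into mitotic or apoptotic.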
# [1] = 12 h, 1 µM, compound concentration 1 uM
# [2] = 12 h, 10 µM, compound concentration 10 uM
# [3] = 24 h, 1 µM, compound concentration 1 uM
# [4] = 24 h, 10 µM, compound concentration 10 uM
# [5] = 48 h, 1 µM, compound concentration 1 uM
# [6] = 48 h, 10 µM, compound concentration 10 uM
compound,measurement,setting,value
CNc1ncc2cc(-c3ccc(-c4cccc(C)n4)cc3Cl)c(=O)n(C[C@H]3OC[C@H](N)CO3)c2n1,Population Apoptotic (%),[1],57% and 63%
same,Population Fragmented Nuclei (%),[1],2%
same,Population Healthy Nuclei (%),[1],85% and 82%
same,Population Hoechst High Intensity Objects (%),[1],5% and 6%
same,Population Membrane Permeable-Phenotype (%),[1],7% and 3%
same,Population Mitochondria Different-Phenotype (%),[1],8% and 9%
same,Population Mitotic Cells (%),[1],42% and 36%
same,Population Normal (%),[1],94% and 93%
same,Population Pyknosed Nuclei (%),[1],11% and 15%
same,Population Tubulin-Different-Phenotype (%),[1],28% and 30%
same,Total Cell Count,[1],581 and 605
same,Population Apoptotic (%),[2],36% and 26%
same,Population Fragmented Nuclei (%),[2],6% and 8%
same,Population Healthy Nuclei (%),[2],79% and 76%
same,Population Hoechst High Intensity Objects (%),[2],30%
same,Population Membrane Permeable-Phenotype (%),[2],25% and 20%
same,Population Mitochondria Different-Phenotype (%),[2],7% and 6%
same,Population Mitotic Cells (%),[2],63% and 73%
same,Population Normal (%),[2],69%
same,Population Pyknosed Nuclei (%),[2],13% and 15%
same,Population Tubulin-Different-Phenotype (%),[2],57% and 65%
same,Total Cell Count,[2],885 and 788
same,Population Apoptotic (%),[3],51% and 54%
same,Population Fragmented Nuclei (%),[3],3%
same,Population Healthy Nuclei (%),[3],88% and 85%
same,Population Hoechst High Intensity Objects (%),[3],3% and 5%
same,Population Membrane Permeable-Phenotype (%),[3],2% and 3%
same,Population Mitochondria Different-Phenotype (%),[3],2% and 5%
same,Population Mitotic Cells (%),[3],48% and 45%
same,Population Normal (%),[3],96% and 94%
same,Population Pyknosed Nuclei (%),[3],8% and 11%
same,Population Tubulin-Different-Phenotype (%),[3],11% and 16%
same,Total Cell Count,[3],923 and 803
same,Population Apoptotic (%),[4],20%
same,Population Fragmented Nuclei (%),[4],6% and 8%
same,Population Healthy Nuclei (%),[4],68% and 69%
same,Population Hoechst High Intensity Objects (%),[4],31% and 34%
same,Population Membrane Permeable-Phenotype (%),[4],18% and 11%
same,Population Mitochondria Different-Phenotype (%),[4],4% and 3%
same,Population Mitotic Cells (%),[4],79%
same,Population Normal (%),[4],68% and 65%
same,Population Pyknosed Nuclei (%),[4],25% and 22%
same,Population Tubulin-Different-Phenotype (%),[4],52% and 46%
same,Total Cell Count,[4],1101 and 1092
same,Population Apoptotic (%),[5],20% and 34%
same,Population Fragmented Nuclei (%),[5],9% and 6%
same,Population Healthy Nuclei (%),[5],85% and 88%
same,Population Hoechst High Intensity Objects (%),[5],6% and 5%
same,Population Membrane Permeable-Phenotype (%),[5],3% and 2%
same,Population Mitochondria Different-Phenotype (%),[5],0% and 2%
same,Population Mitotic Cells (%),[5],80% and 65%
same,Population Normal (%),[5],93% and 94%
same,Population Pyknosed Nuclei (%),[5],4%
same,Population Tubulin-Different-Phenotype (%),[5],7% and 9%
same,Total Cell Count,[5],1888 and 1385
same,Population Apoptotic (%),[6],13% and 10%
same,Population Fragmented Nuclei (%),[6],4% and 6%
same,Population Healthy Nuclei (%),[6],68% and 70%
same,Population Hoechst High Intensity Objects (%),[6],28% and 30%
same,Population Membrane Permeable-Phenotype (%),[6],11% and 4%
same,Population Mitochondria Different-Phenotype (%),[6],2% and 1%
same,Population Mitotic Cells (%),[6],86% and 89%
same,Population Normal (%),[6],71% and 69%
same,Population Pyknosed Nuclei (%),[6],26% and 22%
same,Population Tubulin-Different-Phenotype (%),[6],26% and 21%
same,Total Cell Count,[6],1638 and 1597
NC(=O)c1ccc(-c2nc(-c3ccc4c(c3)OCCO4)c(-c3ccccn3)[nH]2)cc1,Population Apoptotic (%),[1],57% and 48%
same,Population Fragmented Nuclei (%),[1],3%
same,Population Healthy Nuclei (%),[1],83% and 85%
same,Population Hoechst High Intensity Objects (%),[1],6% and 8%
same,Population Membrane Permeable-Phenotype (%),[1],0% and 2%
same,Population Mitochondria Different-Phenotype (%),[1],16% and 11%
same,Population Mitotic Cells (%),[1],42% and 52%
same,Population Normal (%),[1],93% and 91%
same,Population Pyknosed Nuclei (%),[1],13% and 10%
same,Population Tubulin-Different-Phenotype (%),[1],54% and 46%
same,Total Cell Count,[1],656 and 747
same,Population Apoptotic (%),[2],46% and 38%
same,Population Fragmented Nuclei (%),[2],3%
same,Population Healthy Nuclei (%),[2],87% and 88%
same,Population Hoechst High Intensity Objects (%),[2],7% and 4%
same,Population Membrane Permeable-Phenotype (%),[2],3% and 5%
same,Population Mitochondria Different-Phenotype (%),[2],15% and 16%
same,Population Mitotic Cells (%),[2],53% and 61%
same,Population Normal (%),[2],92% and 95%
same,Population Pyknosed Nuclei (%),[2],9% and 8%
same,Population Tubulin-Different-Phenotype (%),[2],61% and 55%
same,Total Cell Count,[2],620 and 572
same,Population Apoptotic (%),[3],44% and 61%
same,Population Fragmented Nuclei (%),[3],7% and 3%
same,Population Healthy Nuclei (%),[3],85% and 87%
same,Population Hoechst High Intensity Objects (%),[3],9% and 7%
same,Population Membrane Permeable-Phenotype (%),[3],2% and 1%
same,Population Mitochondria Different-Phenotype (%),[3],4% and 6%
same,Population Mitotic Cells (%),[3],55% and 38%
same,Population Normal (%),[3],90% and 92%
same,Population Pyknosed Nuclei (%),[3],7% and 8%
same,Population Tubulin-Different-Phenotype (%),[3],23% and 29%
same,Total Cell Count,[3],1205 and 941
same,Population Apoptotic (%),[4],48% and 44%
same,Population Fragmented Nuclei (%),[4],4% and 3%
same,Population Healthy Nuclei (%),[4],89% and 90%
same,Population Hoechst High Intensity Objects (%),[4],7% and 8%
same,Population Membrane Permeable-Phenotype (%),[4],4% and 3%
same,Population Mitochondria Different-Phenotype (%),[4],9% and 5%
same,Population Mitotic Cells (%),[4],51% and 55%
same,Population Normal (%),[4],92% and 91%
same,Population Pyknosed Nuclei (%),[4],6% and 5%
same,Population Tubulin-Different-Phenotype (%),[4],39% and 37%
same,Total Cell Count,[4],908 and 852
same,Population Apoptotic (%),[5],14% and 25%
same,Population Fragmented Nuclei (%),[5],16% and 11%
same,Population Healthy Nuclei (%),[5],80% and 85%
same,Population Hoechst High Intensity Objects (%),[5],10%
same,Population Membrane Permeable-Phenotype (%),[5],5% and 1%
same,Population Mitochondria Different-Phenotype (%),[5],0%
same,Population Mitotic Cells (%),[5],85% and 74%
same,Population Normal (%),[5],89%
same,Population Pyknosed Nuclei (%),[5],2%
same,Population Tubulin-Different-Phenotype (%),[5],11% and 15%
same,Total Cell Count,[5],3179 and 2277
same,Population Apoptotic (%),[6],6% and 9%
same,Population Fragmented Nuclei (%),[6],10% and 9%
same,Population Healthy Nuclei (%),[6],86% and 87%
same,Population Hoechst High Intensity Objects (%),[6],7% and 8%
same,Population Membrane Permeable-Phenotype (%),[6],5%
same,Population Mitochondria Different-Phenotype (%),[6],1%
same,Population Mitotic Cells (%),[6],93% and 90%
same,Population Normal (%),[6],92% and 91%
same,Population Pyknosed Nuclei (%),[6],3%
same,Population Tubulin-Different-Phenotype (%),[6],21% and 23%
same,Total Cell Count,[6],2159 and 1774
CN(C)CCCNc1ccnc(Nc2cccc(Cl)c2)n1,Population Apoptotic (%),[1],33% and 44%
same,Population Fragmented Nuclei (%),[1],2% and 3%
same,Population Healthy Nuclei (%),[1],86% and 87%
same,Population Hoechst High Intensity Objects (%),[1],6% and 7%
same,Population Membrane Permeable-Phenotype (%),[1],5% and 4%
same,Population Mitochondria Different-Phenotype (%),[1],17% and 13%
same,Population Mitotic Cells (%),[1],66% and 55%
same,Population Normal (%),[1],93% and 92%
same,Population Pyknosed Nuclei (%),[1],10% and 8%
same,Population Tubulin-Different-Phenotype (%),[1],51% and 48%
same,Total Cell Count,[1],626 and 658
same,Population Apoptotic (%),[2],52% and 65%
same,Population Fragmented Nuclei (%),[2],4% and 3%
same,Population Healthy Nuclei (%),[2],87% and 88%
same,Population Hoechst High Intensity Objects (%),[2],10% and 11%
same,Population Membrane Permeable-Phenotype (%),[2],3% and 2%
same,Population Mitochondria Different-Phenotype (%),[2],37% and 32%
same,Population Mitotic Cells (%),[2],47% and 34%
same,Population Normal (%),[2],89% and 88%
same,Population Pyknosed Nuclei (%),[2],8%
same,Population Tubulin-Different-Phenotype (%),[2],79% and 75%
same,Total Cell Count,[2],466 and 581
same,Population Apoptotic (%),[3],26% and 29%
same,Population Fragmented Nuclei (%),[3],3% and 4%
same,Population Healthy Nuclei (%),[3],89%
same,Population Hoechst High Intensity Objects (%),[3],6%
same,Population Membrane Permeable-Phenotype (%),[3],5% and 3%
same,Population Mitochondria Different-Phenotype (%),[3],5% and 4%
same,Population Mitotic Cells (%),[3],73% and 70%
same,Population Normal (%),[3],93%
same,Population Pyknosed Nuclei (%),[3],7% and 6%
same,Population Tubulin-Different-Phenotype (%),[3],31% and 30%
same,Total Cell Count,[3],950 and 963
same,Population Apoptotic (%),[4],43% and 66%
same,Population Fragmented Nuclei (%),[4],3% and 4%
same,Population Healthy Nuclei (%),[4],92% and 90%
same,Population Hoechst High Intensity Objects (%),[4],7% and 14%
same,Population Membrane Permeable-Phenotype (%),[4],6% and 3%
same,Population Mitochondria Different-Phenotype (%),[4],32% and 35%
same,Population Mitotic Cells (%),[4],56% and 33%
same,Population Normal (%),[4],92% and 85%
same,Population Pyknosed Nuclei (%),[4],4% and 5%
same,Population Tubulin-Different-Phenotype (%),[4],79% and 83%
same,Total Cell Count,[4],546 and 605
same,Population Apoptotic (%),[5],14% and 10%
same,Population Fragmented Nuclei (%),[5],11% and 8%
same,Population Healthy Nuclei (%),[5],86% and 87%
same,Population Hoechst High Intensity Objects (%),[5],9% and 8%
same,Population Membrane Permeable-Phenotype (%),[5],5% and 3%
same,Population Mitochondria Different-Phenotype (%),[5],0%
same,Population Mitotic Cells (%),[5],85% and 89%
same,Population Normal (%),[5],90% and 91%
same,Population Pyknosed Nuclei (%),[5],2% and 3%
same,Population Tubulin-Different-Phenotype (%),[5],15% and 17%
same,Total Cell Count,[5],2534 and 2133
same,Population Fragmented Nuclei (%),[6],6% and 5%
same,Population Healthy Nuclei (%),[6],89% and 88%
same,Population Hoechst High Intensity Objects (%),[6],6% and 9%
same,Population Membrane Permeable-Phenotype (%),[6],6% and 5%
same,Population Mitochondria Different-Phenotype (%),[6],8% and 10%
same,Population Mitotic Cells (%),[6],86% and 42%
same,Population Normal (%),[6],93% and 90%
same,Population Pyknosed Nuclei (%),[6],3% and 5%
same,Population Tubulin-Different-Phenotype (%),[6],52%
same,Total Cell Count,[6],814 and 883
